The test system of data set [1] is Candida albicans. Description: Antifungal activity against Candida albicans ATCC 10231 after 24 hrs by two fold serial dilution method. Format: functional. The following applies: ATCC 10231, 24 h. Summed up:
(§1)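 Candida grown on Sabouraud dextrose agar at 35 °C for 24 h, adjusted to ~5×10^3 CFU/mL. Two-fold dilutions from 100 to 0.78 μg/mL in Sabouraud dextrose broth, incubated at 35 °C for 24 h. MIC is the lowest concentration inhibiting growth by eye and by OD600. CLSI-based with minor modifications.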

The test system of data set [2] is Candida albicans. Description: Antifungal activity against drug resistant Candida albicans DF2672R after 24 hrs by two fold serial dilution method. Format: functional. The method in brief: as §1
Data set [3] concerns Staphylococcus aureus. The data set can be described thus: Antibacterial activity against methicillin resistant Staphylococcus aureus DM21455 by two fold serial dilution method. Format: functional. Summed up:
(§2)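 Broth microdilution per CLSI guidelines with minor modifications, run in Mueller−Hinton broth; MIC is the lowest concentration giving no visible growth.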

The test system of data set [4] is Staphylococcus aureus. Description: Antibacterial activity against methicillin resistant Staphylococcus aureus DM9808R by two fold serial dilution method. The format is functional. Summed up:
as §2

The subject of data set [5] is Staphylococcus aureus. The data set can be described thus: Antibacterial activity against Staphylococcus aureus DM4001R by two fold serial dilution method. The format is functional. The method in brief: (§3)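 Broth microdilution (CLSI, minor modifications) in Sabouraud dextrose, Mueller−Hinton or RPMI 1640 broth; two-fold serial dilutions of compound from stock to final 100 to 0.78 μg/mL. MIC taken as lowest concentration giving no visible growth.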

A short description of data set [6]: Selectivity index, ratio of HC50 for New Zealand white rabbit RBC to MIC for Candida albicans ATCC 10231.
In another data set the test system is Pseudomonas aeruginosa. Description: Antibacterial activity against Pseudomonas aeruginosa DM23155 by two fold serial dilution method. The format is functional. Summed up:
as §3

The next data set deals with Bacillus cereus. The data set can be described thus: Antibacterial activity against Bacillus cereus ATCC11778 by two fold serial dilution method. Format: functional. The method in brief: as §3
The subject of another data set is Klebsiella pneumoniae. Description: Antibacterial activity against Klebsiella pneumoniae DM4299 by two fold serial dilution method. The format is functional. The method in brief:
as §3

Data set [7] can be described thus: Dissociation constant, pKa of compound. Format: physicochemical.
Data set [8] has as its system Candida albicans. Description: Antifungal activity against Candida albicans ATCC24433 after 24 hrs by two fold serial dilution method. The following applies: ATCC24433, 24 h. The format is functional. The method in brief:
as §1

Data set [9] relates to Candida albicans. The data set can be described thus: Antifungal activity against Candida albicans ATCC90028 after 24 hrs by two fold serial dilution method. Format: functional. The following applies: ATCC90028, 24 h. Summed up:
as §1

Data set [10] deals with Candida albicans. The data set can be described thus: Antifungal activity against Candida albicans ATCC11651 after 24 hrs by two fold serial dilution method. Format: functional. The following applies: ATCC11651, 24 h. Summed up:
as §1

For data set [11], the system named is Candida albicans. The data set can be described thus: Antifungal activity against Candida albicans DF1976R after 24 hrs by two fold serial dilution method. Format: functional. The method in brief:
as §1

The record followed here is ChEMBL document CHEMBL4028907, “Semisynthesis and Biological Evaluation of Xanthone Amphiphilics as Selective, Highly Potent Antifungal Agents to Combat Fungal Resistance” (J Med Chem, 2017).

In brackets after ≈: the same amount, converted by molar mass.

On to `CCCCCCCCNCC(O)COc1cc2oc3cc(OCC(O)CNCCCCCCCC)c(OC)c(CC=C(C)C)c3c(=O)c2c(O)c1CC=C(C)C` (stereo not given), for which the MIC with Candida albicans [1] and with Candida albicans [2] was over 50 mg/L throughout.

For the compound `CCN(CC)CC(O)COc1cc2oc3cc(OCC(O)CN(CC)CC)c(OC)c(CC=C(C)C)c3c(=O)c2c(O)c1CC=C(C)C` (stereo not given), the MIC is 1.56 to 3.13 mg/L (≈ 2.33 to 4.68 µM) against Staphylococcus aureus [3]; 6.25 mg/L (≈ 9.34 µM) in the data set with Candida albicans [1]; 1.56 to 3.13 mg/L (≈ 2.33 to 4.68 µM) in the data set with Staphylococcus aureus [4]; 1.56 to 3.13 mg/L (≈ 2.33 to 4.68 µM) in the data set with Staphylococcus aureus [5]; 25 to 50 mg/L (≈ 37.4 to 74.8 µM) against Pseudomonas aeruginosa; 6.25 mg/L (≈ 9.34 µM) against Candida albicans [2]. Also, the minimal inhibitory concentration (MIC) in the data set on Bacillus cereus lay in the range of 1.56 to 3.13 mg/L (≈ 2.33 to 4.68 µM); against Klebsiella pneumoniae, 25 to 50 mg/L (≈ 37.4 to 74.8 µM). For the same compound, the Selectivity Index in [6] amounted to 5.6.

Turning to `COc1c(OCC(O)C[N+](C)(C)C)cc2oc3cc(OCC(O)C[N+](C)(C)C)c(CC=C(C)C)c(O)c3c(=O)c2c1CC=C(C)C.[I-].[I-]` (stereo not given), the MIC with Candida albicans [1] and in the data set on Candida albicans [2] was 12.5 mg/L throughout. In data set [6], the Selectivity Index was found to be 2.9.

In the case of `COc1c(OCC(O)CN2CCCC2)cc2oc3cc(OCC(O)CN4CCCC4)c(CC=C(C)C)c(O)c3c(=O)c2c1CC=C(C)C` (stereo not given), the minimum inhibitory concentration (MIC) in the data set on Candida albicans [1] and with Candida albicans [2] was 6.25 mg/L (≈ 9.4 µM) throughout. The Selectivity Index in data set [6] was 4.2. The compound also displayed a pKa in data set [7] of 11.3.

Consider `COc1c(OCC(O)CN(C)C)cc2oc3cc(OCC(O)CN(C)C)c(CC=C(C)C)c(O)c3c(=O)c2c1CC=C(C)C` (stereo not given), for which the minimal inhibitory concentration (MIC) against Candida albicans [1] and against Candida albicans [2] was 6.25 mg/L (≈ 10.2 µM) each time. The Selectivity Index in data set [6] stood at 4.8.

In the case of `COc1c(OCC(O)CN2CCOCC2)cc2oc3cc(OCC(O)CN4CCOCC4)c(CC=C(C)C)c(O)c3c(=O)c2c1CC=C(C)C` (stereo not given), the minimal inhibitory concentration (MIC) in the data set on Candida albicans [1] and in the data set with Candida albicans [2] was 6.25 mg/L (≈ 8.97 µM) each time. Further, the Selectivity Index in [6] was over 64.

With `CN(C/C=C/C#CC(C)(C)C)Cc1cccc2ccccc12` [TERBINAFINE], 3.13 mg/L (≈ 10.7 µM) was the least that counted as inhibitory against Candida albicans [2] (MIC).

For `COc1c(OCC(O)CNCCN)cc2oc3cc(OCC(O)CNCCN)c(CC=C(C)C)c(O)c3c(=O)c2c1CC=C(C)C` (stereo not given), the minimal inhibitory concentration (MIC) against Candida albicans [1] was determined as 6.25 mg/L (≈ 9.72 µM); in the data set with Candida albicans [2], 12.5 mg/L (≈ 19.4 µM). The Selectivity Index in data set [6] lay in the range of 2.4 to 4.8.

On to `CCCCCCN(CCCCCC)CC(O)COc1cc2oc3cc(OCC(O)CN(CCCCCC)CCCCCC)c(OC)c(CC=C(C)C)c3c(=O)c2c(O)c1CC=C(C)C` (stereo not given), for which the MIC in the data set on Candida albicans [1] and with Candida albicans [2] was 12.5 mg/L (≈ 14 µM) in each case. Moreover, the Selectivity Index in [6] is over 32.

As for `COc1c(OCC(O)CN2CCNCC2)cc2oc3cc(OCC(O)CN4CCNCC4)c(CC=C(C)C)c(O)c3c(=O)c2c1CC=C(C)C` (stereo not given), the MIC against Candida albicans [1] and in the data set on Candida albicans [2] was 12.5 mg/L (≈ 18 µM) throughout. In addition, the Selectivity Index in data set [6] turned out to be 2.6. Also, the pKa in data set [7] amounted to 9.55.

`COc1c(OCC(O)CNC2CCCCCCC2)cc2oc3cc(OCC(O)CNC4CCCCCCC4)c(CC=C(C)C)c(O)c3c(=O)c2c1CC=C(C)C` (stereo not given): the MIC in the data set on Candida albicans [1] and against Candida albicans [2] was 6.25 mg/L (≈ 8.04 µM) each time. Also, the Selectivity Index in [6] worked out at 29.7.

In the case of `COc1c(OCC(=O)N[C@@H](CCCNC(=N)N)C(=O)OC(C)(C)C)cc2oc3cc(OCC(=O)N[C@@H](CCCNC(=N)N)C(=O)OC(C)(C)C)c(CC=C(C)C)c(O)c3c(=O)c2c1CC=C(C)C`, the minimal inhibitory concentration (MIC) in the data set on Candida albicans [1] worked out at 12.5 mg/L (≈ 13.1 µM); against Candida albicans [2], 6.25 mg/L (≈ 6.57 µM). For the same compound, the Selectivity Index in data set [6] was 6.3 to 12.6.

Regarding `COc1c(O)cc2oc3cc(O)c(CC=C(C)C)c(O)c3c(=O)c2c1CC=C(C)C` [MANGOSTIN], the MIC with Candida albicans [1] and against Candida albicans [2] was over 50 mg/L each time. Besides, the Selectivity Index in data set [6] was under 0.2.

As for `CCCCN(C)CC(O)COc1cc2oc3cc(OCC(O)CN(C)CCCC)c(OC)c(CC=C(C)C)c3c(=O)c2c(O)c1CC=C(C)C` (stereo not given), the minimum inhibitory concentration (MIC) in the data set with Candida albicans [1] was determined as 3.13 mg/L (≈ 4.49 µM); in the data set on Candida albicans [8], 6.25 mg/L (≈ 8.97 µM); in the data set on Candida albicans [9], 3.13 mg/L (≈ 4.49 µM); in the data set with Candida albicans [2], 3.13 mg/L (≈ 4.49 µM); with Candida albicans [10], 6.25 mg/L (≈ 8.97 µM); against Candida albicans [11] it was 3.13 mg/L (≈ 4.49 µM). Moreover, the Selectivity Index in data set [6] turned out to be 15.5.

In the case of `COc1c(OCC(O)CNC(CO)(CO)CO)cc2oc3cc(OCC(O)CNC(CO)(CO)CO)c(CC=C(C)C)c(O)c3c(=O)c2c1CC=C(C)C` (stereo not given), the minimal inhibitory concentration (MIC) against Candida albicans [1] and with Candida albicans [2] was 6.25 mg/L (≈ 8.17 µM) throughout. Further, in data set [6], the Selectivity Index stood at 3.9.

Turning to `CCCNCC(O)COc1cc2oc3cc(OCC(O)CNCCC)c(OC)c(CC=C(C)C)c3c(=O)c2c(O)c1CC=C(C)C` (stereo not given), the MIC in the data set with Candida albicans [1] and in the data set with Candida albicans [2] was 6.25 mg/L (≈ 9.75 µM) each time. Also, the Selectivity Index in data set [6] came out at 11.6.

In the case of `CC[N+](C)(CC)CC(O)COc1cc2oc3cc(OCC(O)C[N+](C)(CC)CC)c(OC)c(CC=C(C)C)c3c(=O)c2c(O)c1CC=C(C)C.[I-].[I-]` (stereo not given), the MIC came to 12.5 mg/L in the data set with Candida albicans [1] and 6.25 mg/L in the data set on Candida albicans [2]. The Selectivity Index in data set [6] is 2.9 to 5.7.

The term MIC denotes the lowest concentration found to suppress growth. Low values mean a more susceptible organism, high ones a less susceptible organism. By pKa is commonly meant the negative logarithm of the acid dissociation constant. Low values mean a group that gives up its proton readily, high ones a group that holds its proton tightly.
